Measurements taken from ChEMBL document CHEMBL1123760, “Synthesis and oral antifungal activity of novel azolylpropanolones and related compounds” (1987).
Converted amounts (≈) assume the structure as drawn.

Legend:
Type in all cases: functional
[1] = system: Candida albicans; test: Minimum effective concentration for inhibition of pseudomycelium formation in Candida albicans; details: for minimal effective concentration: Candida albicans, read-out: MEC
Procedure, shortened: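 C. albicans KE-2 (clinical isolate) at a final 1 × 10^6 yeast cells/mL in EMEM with 20% calf serum; compounds diluted by the same microtiter system as for MICs. After incubation, wells were Giemsa-stained (5% in phosphate buffer) and read by microscope. MEC is the lowest concentration preventing typical pseudomycelium formation.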

[2] = system: Mus musculus; test: Ratio of in vivo number of survivors / total infected; set-up: reference not given here
[3] = system: Trichophyton benhamiae; test: In vitro antifungal activity against Trichophyton asteroides
Procedure, shortened: (§1)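 Broth microdilution MIC in Sabouraud's glucose broth; final inocula 1 × 10^5 cells/mL (yeast) or 1 × 10^5 conidia/mL (mold and dermatophyte).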

[4] = system: Candida albicans; test: In vitro antifungal activity against Candida albicans; procedure, shortened: as §1
[5] = system: Aspergillus fumigatus; test: In vitro antifungal activity against Aspergillus fumigatus; procedure, shortened: as §1
[6] = system: Cavia porcellus; test: Number of skin sections yielding negative culture / total (48) (percentage) in guinea pig dermatophytosis at dose of 40 mg/kg […]. (Value is from Six skin sections cut out from each treated site)
Procedure, shortened: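 Guinea pigs infected with Trichophyton asteroides, four animals each with two lesion sites. Oral 40 mg/kg once daily for 10 days (day 3 to day 12). Read-out is the rate of negative cultures from infected skin sections.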

[7] = system: Mus musculus; test: In vivo activity against subacute systemic murine candidiasis in mice at a daose of 12.5-100 mg/kg dosage range. Value was determined at day 15 after infection; details: 360 h
[8] = Trichophyton benhamiae, read-out: MIC
[9] = Candida albicans, read-out: MIC
[10] = Aspergillus fumigatus, read-out: MIC

Row | Structure (SMILES) | minimal effective concentration [1] [µg/mL] | No. of survivors [2] | MIC [3, 8] [µg/mL] | MIC [4, 9] [µg/mL] | MIC [5, 10] [µg/mL] | No. total [6] | ED50 [7] [mg/kg] | MIC [3] [µg/mL] | MEC [1] [µg/mL] | MIC [5] [µg/mL] | MIC [4] [µg/mL]
1 | O=C(c1ccccc1)C(O)(Cn1ccnc1)c1ccc(Cl)cc1Cl (stereo not given) | 0.63 | 0 | 0.1 (≈ 0.277 µM) | > 100 | > 100 |  |  |  |  |  | 
2 | O=C(c1ccc(Cl)cc1)C(O)(Cn1cncn1)c1ccc(Cl)cc1Cl (stereo not given) | 1.25 | 7 | 0.1 (≈ 0.252 µM) | > 100 | > 100 |  |  |  |  |  | 
3 | CC(C)C(=O)C(O)(Cn1cncn1)c1ccc(Cl)cc1Cl (stereo not given) | 0.04 | 8 | 0.1 (≈ 0.305 µM) | 100 (≈ 305 µM) | 100 (≈ 305 µM) | 7 | 22.6 |  |  |  | 
4 | OC(c1ccc(Cl)cc1Cl)C(O)(Cn1cncn1)c1ccc(Cl)cc1Cl (stereo not given) | 0.08 | 6 | 0.1 (≈ 0.231 µM) | 100 (≈ 231 µM) | > 100 |  |  |  |  |  | 
5 | CC(C)C(=O)C(O)(Cn1ccnc1)c1ccc(Cl)cc1 (stereo not given) | 0.08 | 2 | 0.2 (≈ 0.683 µM) | > 100 | 25 (≈ 85.4 µM) |  |  |  |  |  | 
6 | O=C(c1ccc(Cl)cc1Cl)C(O)(Cn1cncn1)c1ccc(Cl)cc1Cl (stereo not given) | 0.16 | 7 | 0.1 (≈ 0.232 µM) | 50 (≈ 116 µM) | > 100 | 27 | 32.3 |  |  |  | 
7 | O=C1O[C@H](c2ccc(F)cc2)[C@@](Cn2cncn2)(c2ccc(Cl)cc2Cl)O1 | 0.63 | 7 | 0.1 (≈ 0.245 µM) | 50 (≈ 122 µM) | > 100 |  |  |  |  |  | 
8 | O=C(c1ccc(Cl)cc1Cl)C(O)(Cn1cncn1)c1ccc(Cl)cc1 (stereo not given) | 0.31 | 8 | 0.1 (≈ 0.252 µM) | 100 (≈ 252 µM) | > 100 |  |  |  |  |  | 
9 | O=C(c1ccc(Cl)cc1)C(O)(Cn1cncn1)C1CCCC1 (stereo not given) | 0.16 | 1 | 0.1 (≈ 0.313 µM) | 100 (≈ 313 µM) | 50 (≈ 156 µM) |  |  |  |  |  | 
10 | CC(C)[C@H]1OC(=O)O[C@]1(Cn1cncn1)c1ccc(Cl)cc1Cl | 0.63 | 8 | 3.1 (≈ 8.7 µM) | 100 (≈ 281 µM) | > 100 |  |  |  |  |  | 
11 | CCC(=O)C(O)(Cn1cncn1)c1ccc(Cl)cc1Cl (stereo not given) | 0.04 | 2 | 0.1 (≈ 0.318 µM) | 100 (≈ 318 µM) | 100 (≈ 318 µM) |  |  |  |  |  | 
12 | O=C(c1ccc(Cl)cc1Cl)[C@@](O)(Cn1cncn1)c1ccc(Cl)cc1Cl | 1.25 | 1 | 0.1 (≈ 0.232 µM) | 50 (≈ 116 µM) | > 100 |  |  |  |  |  | 
13 | O=S1O[C@H](c2ccc(F)cc2)[C@](Cn2cncn2)(c2ccc(Cl)cc2Cl)O1 (stereo not given in full) | 0.04 | 0 | 0.1 (≈ 0.233 µM) | > 100 | > 100 |  |  |  |  |  | 
14 | OC(c1ccccc1Cl)C(O)(Cn1ccnc1)c1ccccc1Cl (stereo not given) | 1.25 | 4 | 0.4 (≈ 1.1 µM) | > 100 | 100 (≈ 275 µM) |  |  |  |  |  | 
15 | O=C(c1ccccc1)C(O)(Cn1cncn1)c1ccccc1 (stereo not given) | > 20 | 0 | 12.5 (≈ 42.6 µM) | > 100 | > 100 |  |  |  |  |  | 
16 | CCCCC(=O)C(O)(Cn1cncn1)c1ccc(Cl)cc1Cl (stereo not given) | 0.04 | 2 | 0.1 (≈ 0.292 µM) | 50 (≈ 146 µM) | > 100 |  |  |  |  |  | 
17 | O=C1O[C@H](c2ccccc2)[C@@](Cn2cncn2)(c2ccc(Cl)cc2Cl)O1 | 0.16 | 0 | 0.16 (≈ 0.41 µM) | 100 (≈ 256 µM) | > 100 |  |  |  |  |  | 
18 | O=C(c1ccc(F)cc1)C(O)(Cn1cncn1)c1ccccc1Cl (stereo not given) | 2.5 | 8 | 1.6 (≈ 4.63 µM) | 100 (≈ 289 µM) | > 100 |  |  |  |  |  | 
19 | Clc1ccc([C@@]2(Cn3cncn3)OC3(CCCCC3)O[C@@H]2c2ccc(Cl)cc2Cl)cc1 | 5 | 0 | 0.1 (≈ 0.209 µM) | > 100 | > 100 |  |  |  |  |  | 
20 | O=C(c1ccc(Cl)cc1Cl)C(O)(Cn1cncn1)c1ccc(F)cc1 (stereo not given) | 0.31 | 8 | 0.1 (≈ 0.263 µM) | 100 (≈ 263 µM) | > 100 |  | 20.2 |  |  |  | 
21 | O=S1O[C@H](c2ccc(F)cc2)[C@@](Cn2cncn2)(c2ccc(Cl)cc2Cl)O1 (stereo not given in full) | 0.04 | 4 | 0.1 (≈ 0.233 µM) | > 100 | 50 (≈ 117 µM) |  |  |  |  |  | 
22 | O=C(c1ccccc1F)C(O)(Cn1cncn1)c1ccc(Cl)cc1Cl (stereo not given) | 0.04 | 7 | 0.1 (≈ 0.263 µM) | 100 (≈ 263 µM) | > 100 |  |  |  |  |  | 
23 | OC(c1ccccc1Cl)C(O)(Cn1cncn1)c1ccc(F)cc1 (stereo not given) | 10 | 0 | 0.8 (≈ 2.3 µM) | > 100 | > 100 |  |  |  |  |  | 
24 | Clc1ccc([C@@]2(Cn3cncn3)OCO[C@@H]2c2ccc(Cl)cc2Cl)cc1 | 0.31 | 0 | 0.1 (≈ 0.243 µM) | > 100 | > 100 |  |  |  |  |  | 
25 | CC(C)C(=O)C(O)(Cn1cncn1)c1ccc(Cl)cc1 (stereo in doubt; 36) | 0.04 | 7 | 0.1 (≈ 0.34 µM) | 100 (≈ 340 µM) | 12.5 (≈ 42.6 µM) |  |  |  |  |  | 
26 | CC(C)C(=O)C(O)(Cn1cncn1)c1ccc(Cl)cc1 (stereo in doubt; 39) |  |  |  |  |  |  | 14.7 | 0.1 (≈ 0.34 µM) |  |  | 
27 | OC(c1ccc(F)cc1)C(O)(Cn1cncn1)c1ccc(Cl)cc1Cl (stereo in doubt; 92) |  | 8 |  | 50 (≈ 131 µM) |  | 11 | 25.6 | 0.1 (≈ 0.262 µM) | 0.08 | 25 (≈ 65.4 µM) | 
28 | CC(O)(c1ccc(F)cc1)C(O)(Cn1cncn1)c1ccc(Cl)cc1 (stereo in doubt; 162) |  | 8 |  |  |  |  |  | 0.1 (≈ 0.276 µM) | 0.08 | 100 (≈ 276 µM) | >100
29 | CC(=O)N1CCN(c2ccc(OCC3COC(Cn4ccnc4)(c4ccc(Cl)cc4Cl)O3)cc2)CC1 (stereo not given) [KETOCONAZOLE] |  |  |  |  |  |  | 32.3 |  |  |  | 
